MT stabilize HCS: stabilizes microtubules in HeLa cells; AID 2205; HeLa tubulin immunostaining HCS, 24 h; share of cells brighter than vehicle mean+2SD; 200,000 compounds, 0.83% hits; % tubulin-high responders, % at 10 µM;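 active means plate Z-score above 3 for both tubulin-high and condensed-nucleus cell shares, with cell loss under 80%, at 10 µM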;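 further: anti alpha tubulin signal scored within the nucleus-defined area of each cell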
Yeast life ext: yeast lifespan extension; 130,000 compounds, 0.68% hits; inhibition of the nicotinamide effect, % at 10 µM; S. cerevisiae growth with nicotinamide, OD615; deaD strain in restrictive glucose medium;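 active means inhibition above a set limit, placed 3 SD over the median of all compounds, cut at about 26% in these data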;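 further: 0% = nicotinamide-treated wells and 100% = cells grown without nicotinamide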
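Assay system: engineered S. cerevisiae DeaD replicative-lifespan strain, galactose-grown log-phase cells; Buffer or medium: CSMM-D glucose medium, restrictive; Probe or stimulus: nicotinamide 1.5 mM; Compound: single dose 10 µM compound, 0.25% DMSO; Schedule: 4 h preincubation then 48 h treatment at 30 °C; Technique: OD615 measurement.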
RAM inhibit: yeast RAM network inhibition; S. cerevisiae dse1pr::URA3 reporter, 5-FOA growth OD615, 2 d; analog-sensitive cbk1-as2 kinase mutant strain; inhibition, % at 50 µM; 190,000 compounds, 1.8% hits;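 active means inhibition above a set limit, 3 SD over mean compound inhibition, cut at about 8.4% in these data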;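 further: 0% = DMSO-only wells with no growth and 100% = 10 µM 1-NA-PP1 full growth; inhibition rescues growth on 5-FOA so higher OD means more RAM inhibition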
BB579 growth dn: reduces growth of yeast BB579 in restrictive medium. S. cerevisiae BB579 growth, OD615, 48 h. inhibition, % at 10 µM. 140,000 compounds, 0.51% hits. AID 804;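 active means inhibition above a set limit, 3 SD over the mean compound inhibition, cut at about 44% in these data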
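test system = yeast BB579 (DeaD) | buffer or medium = restrictive CSMM-D medium | doses = single compound dose of 10 µM, 0.25% DMSO final | times = 4 h preincubation and 48 h exposure at 30 °C | technique = culture absorbance at 615 nm | benchmarks = amphotericin B 10 µg/mL, positive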
bCat nuc transl: beta-catenin nuclear translocation modulation; 190,000 compounds, 0.3% hits; nuclear translocation activity, % at 5 µM; HeLa beta-catenin nuclear translocation, immunofluorescence imaging;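 active means nuclear translocation activity above 50% at 5 µM, with a well cell count of 50 or more; inconclusive means wells under 50 cells across six images, flagged as toxic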;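 further: per-cell ratio of nuclear to cytoplasmic median beta-catenin stain intensity; plate controls were DMSO negative control for no effect and GSK-3 inhibitor IX positive control for full effect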
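test system = HeLa cells, endogenous beta-catenin | dosing = single 5 µM dose plus 0.02–20 µM confirmation series | times = compound treatment 24 h, 37°C, 5% CO2 | technique = beta-catenin immunofluorescence imaging with DAPI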
HMGR II inh: inhibitors of class II HMG-CoA reductase from Enterococcus faecalis; 190,000 compounds, 0.41% hits; purified E. faecalis HMGR, NADPH absorbance 340 nm kinetic; inhibition, % at 10 µM;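 active means inhibition above a set limit, the median over all tested compounds plus 3 SD, cut at about 9.5% in these data; inconclusive means no clear call, values can overlap the other calls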;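 further: enzyme runs in reverse so mevalonate oxidation gives rising NADPH absorbance; 0% = complete reaction with DMSO and 100% = background rate lacking mevalonate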
An asterisk follows results filed as active. Sampled rows, rich in hits. Any-hit rate of the full collection: about 3.5%.

What do the screens show for `CCCCCCCOC(=O)C[N+](C)(C)CCOC1CC2CCC1(C)C2(C)C` (stereo not drawn)?
MT stabilize HCS: 8; Yeast life ext: -12; RAM inhibit: -3; BB579 growth dn: 100*; bCat nuc transl: 0; HMGR II inh: -7

How did Cc1ccc(S(=O)(=O)/N=c2\ccc(Cl)cn2C(F)F)cc1 do in these assays?
MT stabilize HCS: 2; RAM inhibit: 2; bCat nuc transl: -2; HMGR II inh: -1

Results for CCN(C(=O)COC(=O)c1cccc(-n2cnnn2)c1)C1CCCCC1 ?
MT stabilize HCS: 5; RAM inhibit: -1; bCat nuc transl: 2; HMGR II inh: 1

What do the screens show for `CC1CCN(c2nncc3ccccc23)CC1`?
MT stabilize HCS: 5; Yeast life ext: 30*; RAM inhibit: 1; BB579 growth dn: -23; bCat nuc transl: -1; HMGR II inh: -3

Results for O=C(COc1ccc(S(=O)(=O)N2CCOCC2)cc1)Nc1ccc(Cl)c(C(F)(F)F)c1 ?
MT stabilize HCS: 32*; Yeast life ext: -14; RAM inhibit: 1; BB579 growth dn: -38; bCat nuc transl: 2; HMGR II inh: -10

Results for CCc1ccc(CCC(=O)Nc2sc3c(c2C#N)CCCC3)o1 ?
MT stabilize HCS: 17*; Yeast life ext: -11; RAM inhibit: 3; BB579 growth dn: -38; bCat nuc transl: 64*; HMGR II inh: 1

How did Fc1cccc(Cc2noc(CN3CCC(c4ccncc4)CC3)n2)c1 do in these assays?
MT stabilize HCS: 6; RAM inhibit: 1; bCat nuc transl: -1; HMGR II inh: -2

How did Cc1cccc(NC(=O)Cn2nnc3ccccc32)c1 do in these assays?
MT stabilize HCS: 2; RAM inhibit: 1; bCat nuc transl: 2; HMGR II inh: -8

What do the screens show for `Cc1ccc(NC(=O)C(=O)NCCOc2ccccc2Cl)cc1`?
MT stabilize HCS: 4; Yeast life ext: 1; RAM inhibit: 4; BB579 growth dn: -8; bCat nuc transl: -2; HMGR II inh: -9

What do the screens show for `COc1ccc(-c2cc(=O)n(-c3nc4ccccc4[nH]3)[nH]2)cc1`?
MT stabilize HCS: 4; Yeast life ext: -25; RAM inhibit: 1; BB579 growth dn: 96*; bCat nuc transl: 0; HMGR II inh: -5

How did Cc1cc(C)c2nc3nc(C)c(C)cc3c(N)c2c1 do in these assays?
MT stabilize HCS: 3; RAM inhibit: 0; bCat nuc transl: 2; HMGR II inh: -3

How did COc1cccc(C(=O)Nc2sc3c(c2C#N)CCN(C(C)=O)C3)c1 do in these assays?
MT stabilize HCS: 28*; RAM inhibit: 5; bCat nuc transl: 53*; HMGR II inh: -3

Results for Cn1c2c(c(=O)[nH]c1=O)C(c1cccc(O)c1)C1=C(N2)c2ccccc2C1=O (stereo not drawn) ?
MT stabilize HCS: 20*; RAM inhibit: 3; bCat nuc transl: 3; HMGR II inh: -12

Results for COc1ccc(/C=C2/C(=O)N(Cc3ccccc3)N=C2C)cc1 ?
MT stabilize HCS: 2; Yeast life ext: 27*; RAM inhibit: 1; BB579 growth dn: -56; bCat nuc transl: -2; HMGR II inh: -2

What do the screens show for `O=C(N/N=C/C=C\c1ccc([N+](=O)[O-])cc1)c1cccnc1`?
bCat nuc transl: -3

Results for O=C(c1ccc2c(c1)OCO2)C1CCCN(Cc2ccc3nsnc3c2)C1 (stereo not drawn) ?
MT stabilize HCS: 2; RAM inhibit: 0; bCat nuc transl: 0; HMGR II inh: 11*

Results for Cn1c(CN2CCCC(C(=O)c3ccc4c(c3)OCO4)C2)nc2ccccc21 (stereo not drawn) ?
MT stabilize HCS: 2; RAM inhibit: 2; bCat nuc transl: -4; HMGR II inh: 0

How did CCn1ncc(/C=N\NC(=O)c2csc3ccccc23)c1C do in these assays?
MT stabilize HCS: 48*; Yeast life ext: -4; RAM inhibit: -1; BB579 growth dn: -19; bCat nuc transl: 129*; HMGR II inh: 0

What do the screens show for `CCOc1cc(C(=O)N(C)Cc2cc3ccccc3[nH]c2=O)cc(OCC)c1OCC`?
MT stabilize HCS: 2; Yeast life ext: -9; RAM inhibit: 8.8*; BB579 growth dn: -10; bCat nuc transl: -1; HMGR II inh: -2

How did CC1CCCCC1NC(=O)COC(=O)COc1ccccc1Cl (stereo not drawn) do in these assays?
MT stabilize HCS: 2; RAM inhibit: 5; bCat nuc transl: -3; HMGR II inh: 0

How did CCOC(=O)C1CCCN(c2cc(=O)n(C3CCCCC3)c(=O)[nH]2)C1 (stereo not drawn) do in these assays?
MT stabilize HCS: 2; RAM inhibit: 1; bCat nuc transl: -1; HMGR II inh: 2

What do the screens show for `COc1ccccc1Oc1nc2c(c(=O)n(Cc3ccccc3F)c(=O)n2C)n1C`?
MT stabilize HCS: 4; Yeast life ext: -10; RAM inhibit: 10*; BB579 growth dn: -64; HMGR II inh: 2

Results for CCOC(=O)c1c(NC(=O)CSc2nc3ccccc3o2)sc(C(C)=O)c1C ?
MT stabilize HCS: 2; Yeast life ext: 2; RAM inhibit: 9.2*; BB579 growth dn: -23; bCat nuc transl: -2; HMGR II inh: 0

How did CCC(C)N=C1Sc2nc3ccc(C)cc3cc2CN1CCOC (stereo not drawn) do in these assays?
MT stabilize HCS: 3; RAM inhibit: -1; bCat nuc transl: -1; HMGR II inh: 9.6*

What do the screens show for `O=C(O)C1=C[C@H](c2ccc(F)cc2)C[C@H](OCCCCO)O1`?
bCat nuc transl: 2

Results for CCOC(=O)c1c(NC(=O)CSc2nnc(-c3ccc(C)cc3)o2)sc(C(C)=O)c1C ?
MT stabilize HCS: 3; Yeast life ext: -21; RAM inhibit: 4; BB579 growth dn: -53; HMGR II inh: -3

What do the screens show for `CC(=O)NNc1cc(C)nc(N)n1`?
bCat nuc transl: -1

Results for CC(=O)c1ccc(NC(=O)COC(=O)c2nc(Cl)ccc2Cl)cc1 ?
MT stabilize HCS: 2; RAM inhibit: 5; bCat nuc transl: 8; HMGR II inh: -6

Results for COc1ccc(/C=C2\CCCC(C(=O)C(F)(F)F)=C2O)cc1 ?
MT stabilize HCS: 2; Yeast life ext: -8; RAM inhibit: 10.0*; BB579 growth dn: -48; bCat nuc transl: -3; HMGR II inh: -2

Results for Cc1cccc(C(=O)Nc2sc3c(c2C#N)CCCCC3)c1 ?
MT stabilize HCS: 3; RAM inhibit: 5; BB579 growth dn: -38; bCat nuc transl: -1; HMGR II inh: -12

What do the screens show for `O=C(OCC#CCSc1nc2ccccc2o1)c1cc2ccccc2o1`?
MT stabilize HCS: 3; RAM inhibit: 10*; BB579 growth dn: -48; bCat nuc transl: -1; HMGR II inh: -1

How did COc1cccc(NC(=O)c2ccc3snnc3c2)c1 do in these assays?
MT stabilize HCS: 3; RAM inhibit: 1; BB579 growth dn: -31; bCat nuc transl: 0; HMGR II inh: 17*
